Results on 3 compounds are retold here after PMC10373183 (ACS Omega, 2023).

One data set relates to U937 cells. The experiment in a line: CellTiter-Glo Luminescent cell viability assay. Type of data set: cell-based, human. As to conditions: for inhibition at 25 µM / inhibition at 50 µM / inhibition at 100 µM / inhibition at 200 µM / GI50: Homo sapiens; for inhibition at 25 µM / inhibition at 50 µM / inhibition at 100 µM / inhibition at 200 µM: U-937, 72 h, read-out: percent inhibition at various concentrations of compounds (CellTiter-Glo, antiproliferative); for GI50: U-937, read-out: antiproliferative (U937) GI50. A digest of the protocol: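 U937 cells incubated 72 h with test compound at four concentrations; CellTiter-Glo reagent added at equal volume, shaken 2 min to lyse, then held 10 min at room temperature before luminescence read. Viability = RLU test × 100/RLU control, converted to percent inhibition. GI50 fitted from percent inhibition. Mitomycin C positive control; DMSO diluent as negative control.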

Data set [1] in a line: LDH release cytotoxicity assay. As to conditions: human, U937 cells. It is filed as cell-based. A digest of the protocol:
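U937 cells plated and exposed to test compound at several concentrations for 4 h at 37 °C, with Triton X-100 as positive cytotoxicity control. Plates spun 1000 RPM for 5 min. Supernatants mixed with LDH detection reagent for 10 min in the dark at room temperature, then read at OD 490 nm. LC50 fitted from percent activity.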
(LDH in the medium is a marker of cell lysis.)

The structures appear in SMILES notation. Entries after “also recorded” stand apart in the source; their conditions may differ. Where only a bound is given, the exact number is not on record here.

`Cc1nn(C)c(C)c1S(=O)(=O)NCCc1cccc(Cl)c1` [MR-S1-8, N-(3-Chlorophenethyl)-1,3,5-trimethyl-1H-pyrazole-4-sulfonamide]: in the data set on U937 cells, the inhibition at 25 µM was 25.1%, the inhibition at 50 µM was determined as 28.4%, the inhibition at 100 µM was 34.6% and the inhibition at 200 µM was 47.4%. Besides, in the data set with U937 cells, the GI50 is > 200 µM. In data set [1], the inhibition at 4 h, 12.5 µM was 2.9%; the inhibition at 4 h, 25 µM is -1.3%; the inhibition at 4 h, 50 µM was found to be 1.8%; the inhibition at 4 h, 100 µM is 0.4%.

With `Cc1n[nH]c(C)c1S(=O)(=O)NCCc1c[nH]c2ccccc12` [MR-S1-16, N-(2-(1H-Indol-3-yl)ethyl)-3,5-dimethyl-1H-pyrazole-4-sulfonamide], in the data set with U937 cells, the inhibition at 25 µM is 14.5%, the inhibition at 50 µM was determined as 24.1%, the inhibition at 100 µM is 22.5% and the inhibition at 200 µM came out at 55.9%. Moreover, in the data set on U937 cells, the GI50 was > 200 µM. In data set [1], the inhibition at 4 h, 12.5 µM turned out to be 3.8%; the inhibition at 4 h, 25 µM is -0.9%; the inhibition at 4 h, 50 µM was -1.6%; the inhibition at 4 h, 100 µM is -1.8%.

As to `Cc1nn(C)c(C)c1S(=O)(=O)NCCc1ccccc1` [MR-S1-4, 1,3,5-Trimethyl-N-phenethyl-1H-pyrazole-4-sulfonamide], in the data set on U937 cells, the inhibition at 25 µM was determined as 33%, the inhibition at 50 µM was 19.2%, the inhibition at 100 µM is 37.8% and the inhibition at 200 µM is 23.2%. The 50% growth inhibitory concentration (GI50) with U937 cells is > 200 µM. The “antiproliferative activity (in words)” value with U937 cells (U937 cells, CellTiter-Glo, four concentrations) was “impotent; also recorded: less anti-proliferative activity”. Moreover, in data set [1], the inhibition at 4 h, 12.5 µM is -2.9%; the inhibition at 4 h, 25 µM is -2.2%; the inhibition at 4 h, 50 µM was -0.9%; the inhibition at 4 h, 100 µM was -1.8%.

What is called GI50 is the concentration giving 50% growth inhibition.
